Laboratory results taken from ChEMBL document CHEMBL1821727, “Design, synthesis, and pharmacological evaluation of novel hybrid compounds to treat sickle cell disease symptoms” (J Med Chem, 2011).
Calls of active or inactive are those of the source. No cut-off for these calls is given here.

Legend:
Mus musculus [1] = assay: Antiinflammatory activity in Swiss albino mouse assessed as inhibition of capsaicin-induced ear edema at 300 umol/kg, po administered 1 hr before capsaicin challenge measured after 30 mins relative to control; type: functional
In short: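 Female Swiss mice, 8 weeks old, groups of six; oral dosing at 300 μmol/kg as suspension in arabic gum, vehicle controls 10 mL/kg po; left ear given acetone. Killed 30 min after capsaicin; 7 mm ear punches weighed, edema = treated right minus untreated left ear weight; % inhibition vs vehicle control; mean ± SEM, n = 8, ANOVA/Dunnett.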

Mus musculus [2] = assay: Antiinflammatory activity in Swiss albino mouse peritonitis model assessed as reduction in thioglycollate-induced of leukocyte migration at 300 umol/kg, po administered 1 hr before thioglycollate challenge measured after 4 hrs; type: functional, organism-based
In short: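 Mice dosed at 300 μmol/kg po in arabic gum, then 1 h later given 1 mL 3% thioglycollate ip. Killed at 4 h, peritoneum washed with 1.5 mL cold PBS; exudate cells recovered and total cells counted in Neubauer chamber; exudate >98% neutrophils. Mean ± SEM, at least six animals, ANOVA/Dunnett vs vehicle.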

Mus musculus [3] = assay: Antinociceptive activity in Swiss albino mouse assessed as reduction in acetic acid-induced abdominal constrictions at 100 umol/kg, po administered 1 hr before acetic acid challenge measured for 20 mins relative to control; type: functional, Abdomen; parameters: scale not given: the % may be the effect or the level left
In short: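 Constrictions counted for 20 min starting 10 min after injection; % inhibition vs vehicle group; mean ± SEM, 10 animals per group, Student's t test.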

[4] = Antiinflammatory activity in knockout-transgenic sickle cell mouse monocytes assessed as inhibition of LPS-induced TNFalpha production at 100 uM administered 30 mins before LPS challenge […]; type: functional, Monocyte
[5] = Antiinflammatory activity in knockout-transgenic sickle cell mouse monocytes assessed as inhibition of LPS-induced TNFalpha production at 300 uM administered 30 mins before LPS challenge […]; type: functional, Monocyte
Salmonella typhimurium [6] = assay: Mutagenic activity in Salmonella Typhimurium TA100 preincubated for 20 to 30 mins; type: toxicity, organism-based; settings: salmonella enterica subsp. enterica serovar typhimurium
Salmonella typhimurium [7] = assay: Mutagenic activity in Salmonella Typhimurium TA102 preincubated for 20 to 30 mins; type: toxicity, organism-based; settings: salmonella enterica subsp. enterica serovar typhimurium
Blood = assay: Genotoxicity in mouse peripheral blood by micronucleus test; type: toxicity, tissue-based
[8] = Antiinflammatory activity in knockout-transgenic sickle cell mouse monocytes assessed as inhibition of LPS-induced TNFalpha production at 1 uM administered 30 mins before LPS challenge […]; type: functional, Monocyte
[9] = Antiinflammatory activity in knockout-transgenic sickle cell mouse monocytes assessed as TNFalpha level at 100 uM administered 30 mins before LPS challenge measured after […] by ELISA; type: functional, Monocyte
In short: (§1)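 Blood drawn by intracardiac puncture from anesthetized adult knockout-transgenic sickle cell mice; mononuclear cells isolated on Ficoll, adhered 2 h in DMEM + 10% calf serum (5% CO2, 37 °C), monocyte purity >90% by May-Giemsa. Compounds (100 or 300 μM; dexamethasone 1 μM) added 30 min before LPS 1 μg/mL; supernatant TNFα by ELISA after 20 h. Mean ± SEM, N ≥ 4 experiments.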

[10] = Antiinflammatory activity in knockout-transgenic sickle cell mouse monocytes assessed as TNFalpha level at 300 uM administered 30 mins before LPS challenge measured after […] by ELISA; type: functional, Monocyte; in short: as §1

SMILES	inhibition in vivo at 300 µmol/kg (Mus musculus [1])	Activity (Mus musculus [2])	Activity (Salmonella typhimurium [6])	Activity (Salmonella typhimurium [7])	Activity (Blood)	further results
O=C1c2ccccc2C(=O)N1c1ccc(CO[N+](=O)[O-])cc1	43%	Active	Non-toxic	Non-toxic	Non-toxic	Activity (Mus musculus [3]): 66%; inhibition (INH) [4]: 67%; inhibition (INH) [5]: 84%
O=C1c2ccccc2C(=O)N1CO[N+](=O)[O-]	43%	Active	Non-toxic	Non-toxic	Non-toxic	
O=C1c2ccccc2C(=O)N1CCO[N+](=O)[O-]	43%	Active	Non-toxic	Non-toxic	Non-toxic	Activity (Mus musculus [3]): 25%
O=C1c2ccccc2C(=O)N1c1cccc(CO[N+](=O)[O-])c1	65%	Active	Non-toxic	Non-toxic	Non-toxic	inhibition (INH) [4]: 45%; inhibition (INH) [5]: 91%
C[C@@H]1C[C@H]2[C@@H]3CCC4=CC(=O)C=C[C@]4(C)[C@@]3(F)[C@@H](O)C[C@]2(C)[C@@]1(O)C(=O)CO [DEXAMETHASONE]						inhibition (INH) [8]: 83%
O=C1c2ccccc2C(=O)N1c1ccc(CCO[N+](=O)[O-])cc1	43%	Active	Non-toxic	Non-toxic	Non-toxic	
O=C1CCC(N2C(=O)c3ccccc3C2=O)C(=O)N1CO[N+](=O)[O-] (stereo unspecified)	43%	Active	Non-toxic	Non-toxic	Non-toxic	
COc1ccc2c(c1)c(CC(=O)O)c(C)n2C(=O)c1ccc(Cl)cc1						inhibition (Mus musculus [1]): Active
NC(=O)NO [HYDROXYUREA]						Activity [9]: 463.3 pg/mL; Activity [10]: 579.8 pg/mL
Cc1c(N(C)CS(=O)(=O)O)c(=O)n(-c2ccccc2)n1C						Activity (Mus musculus [3]; Abdomen): inactive
